ChEMBL document CHEMBL4190396, “Discovery of Novel Small-Molecule Inhibitors of NF-κB Signaling with Antiinflammatory and Anticancer Properties” (J Med Chem, 2018)
Activity calls are given as the source filed them. The rule behind the calls is not given here.

How the values were obtained:
HEK293 = assay: Cytotoxicity against HEK293 cells expressing human TLR7 assessed as reduction in cell viability up to 20 uM after 24 hrs by WST-1 assay; format: cell-based; conditions: hek293, 24 h
Procedure, shortened: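 HEK hTLR7 cells seeded 5×10^4/well, 24 h, then exposed to a concentration series for 24 h; WST-1 reagent added at 37 °C until colour developed (30 min–2 h), absorbance 450 nm.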

[1] = molecular target: NF-kappa-B inhibitor alpha (Mus musculus) (UniProt Q9Z1E3); assay: Inhibition of LPS-induced IkB-alpha phosphorylation in mouse RAW264.7 cells at 1 to 10 uM preincubated for 1 hr followed by LPS stimulation for 15 to 30 mins by Western blot method; format: cell-based
Sequence of NF-kappa-B inhibitor alpha (Mus musculus) (Q9Z1E3 whole entry): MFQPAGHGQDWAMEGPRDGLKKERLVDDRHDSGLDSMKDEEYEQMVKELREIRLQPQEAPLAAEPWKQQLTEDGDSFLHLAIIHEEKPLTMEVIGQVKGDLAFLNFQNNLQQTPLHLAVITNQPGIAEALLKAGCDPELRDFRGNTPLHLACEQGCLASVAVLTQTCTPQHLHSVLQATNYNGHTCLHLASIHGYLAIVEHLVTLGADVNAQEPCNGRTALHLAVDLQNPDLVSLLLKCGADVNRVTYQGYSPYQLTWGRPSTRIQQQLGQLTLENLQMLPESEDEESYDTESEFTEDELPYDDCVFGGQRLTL
Procedure, shortened: (§1)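 RAW 264.7 cells, 3×10^6 per dish overnight, pretreated 1 h with 1, 5 or 10 µM, then LPS 100 ng/mL for 15 or 30 min; nuclear/cytoplasmic lysates (20–30 µg) run on 10% SDS-PAGE, immunoblotted for phospho/total proteins, GAPDH loading control, ECL, densitometry; three independent experiments.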

[2] = molecular target: Inhibitor of nuclear factor kappa-B kinase subunit alpha/beta (Mus musculus) (UniProt Q60680+O88351); assay: Inhibition of IKK-alphabeta in mouse RAW264.7 cells assessed as reduction in LPS-induced IKK-alphabeta phosphorylation at 1 to 10 uM preincubated for 1 hr followed by LPS stimulation for 15 to 30 mins by Western blot method; format: cell-based; procedure, shortened: as §1
HeLa [3] = assay: Cell cycle arrest in human HeLa cells assessed as accumulation at G2/M phase at 10 uM after 24 hrs by propidium iodide staining based flow cytometry (reference value: 15.7%); format: functional
Procedure, shortened: (§2)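 HeLa cells, 3×10^5/well, attached overnight, switched to serum-free medium for synchronisation, then DMSO or 5, 10, 20 µM for 24 h; cells fixed, PI-stained, G0/G1, S and G2/M fractions by flow cytometry; n = 3, mean ± SD.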

[4] = molecular target: Toll-like receptor 1/2 (Homo sapiens) (UniProt O60603+Q15399); assay: Antagonist activity at human TLR1/2 expressed in HEK293 cells assessed as decrease in Pam3CSK4-induced NF-kappaB activation-mediated SEAP production at 10^-9 to 10^-5 M after 24 hrs by Quanti-blue-based assay; format: cell-based
Procedure, shortened: (§3)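 HEK293 cells stably carrying a human TLR plus an NF-κB-driven SEAP reporter, seeded 5×10^4/well for 24 h at 37 °C, then stimulated: Pam3CSK4 100 µg/mL (TLR1/2), Pam2CSK4 100 µg/mL, poly I:C 5 µg/mL (TLR3), LPS 20 ng/mL (TLR4), flagellin 100 ng/mL (TLR5), R848 1 µg/mL (TLR7, TLR8), CpG-ODN2006 1 µg/mL (TLR9). After 24 h with compound, supernatant mixed with QUANTI-Blue, 1 h 37 °C, OD 620 nm.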

[5] = molecular target: Mitogen-activated protein kinase 15 (Homo sapiens) (UniProt Q8TD08); assay: Inhibition of wild-type human partial length ERK8 (M1 to P437 residues) expressed in bacterial expression system assessed as residual activity at 20 uM by Kinomescan method relative to control
Sequence of Mitogen-activated protein kinase 15 (Homo sapiens) (Q8TD08 whole entry, the tested form may be a part): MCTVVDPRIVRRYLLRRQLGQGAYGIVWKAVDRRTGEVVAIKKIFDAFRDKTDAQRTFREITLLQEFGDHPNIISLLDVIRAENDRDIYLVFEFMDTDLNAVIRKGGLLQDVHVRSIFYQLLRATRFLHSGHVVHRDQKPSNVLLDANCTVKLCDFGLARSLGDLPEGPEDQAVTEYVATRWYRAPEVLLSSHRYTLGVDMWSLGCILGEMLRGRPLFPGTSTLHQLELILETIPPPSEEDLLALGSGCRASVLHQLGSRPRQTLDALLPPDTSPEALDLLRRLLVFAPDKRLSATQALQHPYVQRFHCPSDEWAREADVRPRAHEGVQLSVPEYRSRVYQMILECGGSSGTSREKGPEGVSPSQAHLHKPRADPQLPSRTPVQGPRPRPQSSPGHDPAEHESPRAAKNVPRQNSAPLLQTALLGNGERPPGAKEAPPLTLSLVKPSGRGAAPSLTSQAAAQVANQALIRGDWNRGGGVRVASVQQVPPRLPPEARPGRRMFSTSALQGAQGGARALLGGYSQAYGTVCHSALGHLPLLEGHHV

[6] = molecular target: MAP kinase p38 (Mus musculus) (UniProt P47811+O08911+Q9WUI1+Q9Z1B7); assay: Inhibition of LPS-induced p38 MAPK phosphorylation in mouse RAW264.7 cells at 1 to 10 uM preincubated for 1 hr followed by LPS stimulation for 15 to 30 mins by Western blot method; format: cell-based; procedure, shortened: as §1
[7] = molecular target: Toll-like receptor 9 (Homo sapiens) (UniProt Q9NR96); assay: Antagonist activity at human TLR9 expressed in HEK293 cells assessed as decrease in CpG-ODN2006-induced NF-kappaB activation-mediated SEAP production at 10^-9 to 10^-5 M after 24 hrs by Quanti-blue-based assay; format: cell-based; procedure, shortened: as §3
Sequence of Toll-like receptor 9 (Homo sapiens) (Q9NR96 whole entry): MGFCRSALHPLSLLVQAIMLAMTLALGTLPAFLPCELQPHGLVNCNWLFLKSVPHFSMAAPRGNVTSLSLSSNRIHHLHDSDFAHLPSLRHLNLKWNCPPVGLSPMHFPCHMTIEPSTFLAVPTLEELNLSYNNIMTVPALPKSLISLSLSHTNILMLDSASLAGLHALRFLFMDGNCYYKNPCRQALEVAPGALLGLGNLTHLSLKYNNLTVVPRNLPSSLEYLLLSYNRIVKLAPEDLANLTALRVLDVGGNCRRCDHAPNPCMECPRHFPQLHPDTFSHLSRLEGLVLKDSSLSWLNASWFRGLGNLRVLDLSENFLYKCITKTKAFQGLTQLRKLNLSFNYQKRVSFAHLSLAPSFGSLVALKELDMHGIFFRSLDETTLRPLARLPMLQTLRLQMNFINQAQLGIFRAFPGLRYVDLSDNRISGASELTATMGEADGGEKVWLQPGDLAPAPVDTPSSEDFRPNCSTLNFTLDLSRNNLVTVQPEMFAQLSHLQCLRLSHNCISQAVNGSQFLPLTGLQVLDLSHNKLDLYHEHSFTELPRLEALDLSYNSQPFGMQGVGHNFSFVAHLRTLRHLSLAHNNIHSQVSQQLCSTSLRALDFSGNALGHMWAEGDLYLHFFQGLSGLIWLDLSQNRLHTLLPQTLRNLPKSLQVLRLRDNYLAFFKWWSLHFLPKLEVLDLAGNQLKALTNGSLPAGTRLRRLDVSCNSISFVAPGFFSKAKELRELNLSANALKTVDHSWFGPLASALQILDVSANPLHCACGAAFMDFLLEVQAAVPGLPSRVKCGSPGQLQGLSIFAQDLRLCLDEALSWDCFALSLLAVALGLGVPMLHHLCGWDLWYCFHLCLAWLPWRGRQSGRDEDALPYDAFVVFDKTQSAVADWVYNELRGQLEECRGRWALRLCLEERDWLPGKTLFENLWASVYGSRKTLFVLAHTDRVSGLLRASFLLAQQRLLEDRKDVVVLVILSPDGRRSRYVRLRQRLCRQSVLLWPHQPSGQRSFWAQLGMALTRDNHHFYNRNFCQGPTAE

RAW264.7 = assay: Inhibition of LPS-induced PI3K-mediated AKT phosphorylation in mouse RAW264.7 cells at 1 to 10 uM preincubated for 1 hr followed by LPS stimulation for 15 to 30 mins by Western blot method; format: cell-based; procedure, shortened: as §1
HeLa [8] = assay: Induction of apoptosis in human HeLa cells after 24 hrs by Annexin-V FITC/propidium iodide staining based flow cytometry; format: functional, cell-based
Procedure, shortened: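 HeLa cells, 3×10^5/well, attached 24 h, then DMSO or 5, 10, 20 µM for 24 h; harvested with EDTA-free 0.25% trypsin, Annexin V-FITC/PI double stained, flow cytometry; early plus late apoptotic fractions counted; three independent experiments.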

HeLa [9] = assay: Cell cycle arrest in human HeLa cells assessed as accumulation at S phase at 10 uM after 24 hrs by propidium iodide staining based flow cytometry (reference value: 34.9%); format: functional; procedure, shortened: as §2
HeLa [10] = assay: Cell cycle arrest in human HeLa cells assessed as accumulation at G0/G1 phase after 24 hrs by propidium iodide staining based flow cytometry; format: functional; procedure, shortened: as §2
[11] = molecular target: Interleukin-1 receptor type 1 (Homo sapiens, UniProt P14778); assay: Inhibition of IL1R in TLR null HEK-blue cells assessed as decrease in IL-1beta-stimulated NF-kappaB activation-mediated SEAP production after 24 hrs by Quanti-blue-based assay; format: cell-based
Sequence of Interleukin-1 receptor type 1 (P14778 whole entry): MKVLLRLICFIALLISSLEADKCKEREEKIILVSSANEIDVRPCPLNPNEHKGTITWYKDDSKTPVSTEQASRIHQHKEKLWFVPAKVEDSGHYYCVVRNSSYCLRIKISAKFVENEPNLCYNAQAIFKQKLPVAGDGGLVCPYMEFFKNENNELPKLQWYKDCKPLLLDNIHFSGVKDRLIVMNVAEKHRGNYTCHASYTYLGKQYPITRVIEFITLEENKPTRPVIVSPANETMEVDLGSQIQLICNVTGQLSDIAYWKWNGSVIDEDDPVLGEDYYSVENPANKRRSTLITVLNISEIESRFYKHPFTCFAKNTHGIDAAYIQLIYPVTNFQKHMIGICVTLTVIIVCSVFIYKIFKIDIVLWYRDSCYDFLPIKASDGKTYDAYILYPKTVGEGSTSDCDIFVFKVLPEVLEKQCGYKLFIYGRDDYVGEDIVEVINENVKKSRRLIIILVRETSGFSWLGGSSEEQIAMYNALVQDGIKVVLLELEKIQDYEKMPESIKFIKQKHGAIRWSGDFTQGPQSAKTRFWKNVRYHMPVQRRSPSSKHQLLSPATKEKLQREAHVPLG

HeLa [12] = assay: Cell cycle arrest in human HeLa cells assessed as accumulation at G0/G1 phase at 5 uM after 24 hrs by propidium iodide staining based flow cytometry (reference value: 49.4%); format: functional; procedure, shortened: as §2
[13] = molecular target: Toll-like receptor 5 (Homo sapiens) (UniProt O60602); assay: Antagonist activity at human TLR5 expressed in HEK293 cells assessed as decrease in flagellin-induced NF-kappaB activation-mediated SEAP production at 10^-9 to 10^-5 M after 24 hrs by Quanti-blue-based assay; format: cell-based; procedure, shortened: as §3
Sequence of Toll-like receptor 5 (Homo sapiens) (O60602 whole entry): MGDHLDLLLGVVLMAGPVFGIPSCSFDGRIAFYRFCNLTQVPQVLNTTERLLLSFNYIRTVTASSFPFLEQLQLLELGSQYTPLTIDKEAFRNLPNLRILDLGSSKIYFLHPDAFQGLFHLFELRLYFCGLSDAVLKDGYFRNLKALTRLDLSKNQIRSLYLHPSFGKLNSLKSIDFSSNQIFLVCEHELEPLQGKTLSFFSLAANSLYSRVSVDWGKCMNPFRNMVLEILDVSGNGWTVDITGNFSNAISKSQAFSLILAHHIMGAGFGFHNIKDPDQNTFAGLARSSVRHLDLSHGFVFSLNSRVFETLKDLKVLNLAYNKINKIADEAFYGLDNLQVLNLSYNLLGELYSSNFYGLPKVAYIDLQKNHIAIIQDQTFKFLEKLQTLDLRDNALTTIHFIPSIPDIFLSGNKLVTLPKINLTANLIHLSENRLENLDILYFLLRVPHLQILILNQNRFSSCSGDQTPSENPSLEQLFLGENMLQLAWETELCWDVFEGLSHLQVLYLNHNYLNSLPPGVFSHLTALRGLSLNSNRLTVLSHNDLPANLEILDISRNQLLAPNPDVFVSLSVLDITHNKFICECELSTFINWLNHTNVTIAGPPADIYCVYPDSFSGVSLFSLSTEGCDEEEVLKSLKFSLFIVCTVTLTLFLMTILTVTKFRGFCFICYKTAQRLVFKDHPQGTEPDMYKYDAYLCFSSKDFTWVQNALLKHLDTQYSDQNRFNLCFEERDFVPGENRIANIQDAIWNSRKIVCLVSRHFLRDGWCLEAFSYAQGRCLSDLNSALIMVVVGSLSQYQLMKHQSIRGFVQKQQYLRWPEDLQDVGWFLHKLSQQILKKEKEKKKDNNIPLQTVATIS

inhibition [1]: Active
inhibition [2]: Active
inhibition [4]: Active
inhibition [6]: inactive
inhibition [7]: Active
IC50 [11]: 720 nM
inhibition [13]: Active
Structure (SMILES): O=C(NNC(=O)c1csc(-c2ccc(Cl)cc2Cl)n1)c1ccccn1
Activity (HEK293): Non-Toxic
Activity (HeLa [3]): 3.6%
Activity [5]: 44%
inhibition (RAW264.7): Active
Activity (HeLa [8]): Dose-dependent effect
Activity (HeLa [9]): 41.7%
Activity (HeLa [10]): Dose-dependent effect
Activity (HeLa [12]): 37.8%
